Data from ChEMBL document CHEMBL1145118, “Metabolites of febrifugine and its synthetic analogue by mouse liver S9 and their antimalarial activity against Plasmodium malaria parasite” (J Med Chem, 2003).

Legend:
[1] = Selectivity ratio between cytotoxicity to antimalarial activity was determined; type: functional
Plasmodium berghei [2] = assay: (§1) In vivo effective dose for antimalarial activity by intraperitoneal dose; type: functional; conditions: ip
Procedure, shortened: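 P. berghei-infected mice, five per group. Test agents were prepared at various concentrations in distilled water or olive oil and given intraperitoneally once daily on days 0–3. Parasitemia was measured on day 4, the day after the last dose, and effective doses were derived by a previously reported protocol.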

Plasmodium berghei [3] = assay: as §1; type: functional; conditions: ip; remark: listed apart in the source
Procedure, shortened: (§2)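 Mice infected with P. berghei were dosed intraperitoneally or orally, in groups of five, once daily on days 0–3. Compounds were given at various concentrations in distilled water or olive oil. Parasitemia was measured on day 4, the day after the last dose. ED50 and ED90 were derived by a previously reported protocol.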

Plasmodium falciparum = assay: In vitro antimalarial activity against Plasmodium falciparum FCR3; type: functional, organism-based
FM3A = assay: Cytotoxicity against FM3A mouse mammary cells; type: functional, cell-based
Plasmodium berghei [4] = assay: In vivo effective dose for antimalarial activity by peroral dose; type: functional; conditions: po; procedure, shortened: as §2
Plasmodium berghei [5] = assay: In vivo antimalarial activity at >100mg/kg intraperitoneal dose; type: functional

Row | EC50 (Plasmodium falciparum) [nM] | Compound | Ratio [1] | ED50 (Plasmodium berghei [2]) [mg/kg] | ED90 (Plasmodium berghei [3]) [mg/kg] | EC50 (FM3A) [nM] | ED50 (Plasmodium berghei [4]) [mg/kg] | ED90 (Plasmodium berghei [4]) [mg/kg] | Inhibition (Plasmodium berghei [5]) [%]
1 | – | CC1(C)[C@@H](n2cnc3ccccc3c2=O)C(=O)C[C@@H]2[C@@H](O)CCCN21 | 238 | 2.5 | 6.6 | – | – | – | –
2 | 6600 | O=C(C[C@H]1NCCC[C@@H]1O)Cn1c(=O)[nH]c2ccccc2c1=O | >13 | – | – | > 85000 | – | – | –
3 | > 52000 | O=C(C[C@H]1NC(=O)CC[C@@H]1O)Cn1cnc2ccccc2c1=O | – | – | – | > 52000 | – | – | –
4 | 2.2 | O=C(C[C@H]1NCCC[C@@H]1O)Cn1cnc2ccc(O)cc2c1=O | 123 | 0.6 | 5.2 | 270 | 15 | 27 | –
5 | 22 | O=C(C[C@H]1NCC[C@H](O)[C@@H]1O)Cn1cnc2ccccc2c1=O | 1636 | 2.4 | 8.3 | 36000 | 8 | 23 | –
6 | – | O=C(C[C@@H]1NCCC[C@H]1O)Cn1cnc2ccccc2c1=O (single isomer, unassigned) [FEBRIFUGINE] | 243 | 0.3 | 1.5 | – | – | – | –
7 | – | C[C@@H]1CC[C@H]2[C@@H](C)C(=O)O[C@@H]3O[C@@]4(C)CC[C@@H]1[C@]32OO4 [ARTEMISININ] | 1000 | 2 | 3.3 | – | 3 | 8 | –
8 | – | CCN(CC)CCCC(C)Nc1ccnc2cc(Cl)ccc12 (stereo not given) [CHLOROQUINE] | – | 5.4 | 13 | – | 32 | 89 | –
9 | – | O=c1c2ccccc2ncn1CC1(O)C[C@@H]2NCCC[C@@H]2O1 (stereo not given in full) [ISOFEBRIFUGINE] | 53 | 79 | – | – | – | – | 70

Row | Compound | EC50 (Plasmodium falciparum) [nM] | Ratio [1] | ED50 (Plasmodium berghei [2]) [mg/kg] | ED90 (Plasmodium berghei [3]) [mg/kg] | EC50 (FM3A) [nM] | ED50 (Plasmodium berghei [4]) [mg/kg] | ED90 (Plasmodium berghei [4]) [mg/kg] | Inhibition (Plasmodium berghei [5]) [%]
10 | O=c1c2cc(O)ccc2ncn1CC1(O)C[C@@H]2NCCC[C@@H]2O1 (stereo not given in full) | 0.27 | 10741 | 6 | 37 | 29000 | – | – | –
11 | O=c1c2ccccc2ncn1CC1(O)C[C@@H]2NCC[C@H](O)[C@@H]2O1 (stereo not given in full) | 150 | 167 | – | – | 250 | – | – | –
